The record followed here is ChEMBL document CHEMBL1137618, “Synthesis and structure-activity relationship studies of 3,6-diazabicyclo[3.2.0]heptanes as novel alpha4beta2 nicotinic acetylcholine receptor selective agonists” (J Med Chem, 2007).

The nature of assay [1]: Displacement of [3H]cytisine from neuronal nicotinic acetylcholine receptor in rat brain membrane. It is filed as cell membranes. (Displacement assays read how much labelled ligand stays bound in the presence of the test substance.)
The target in assay [2] is T1, Neuronal acetylcholine receptor; alpha3/beta4 (Homo sapiens, UniProt P30926+P32297). The assay can be described thus: Agonist activity at recombinant human alpha-3-beta-4 nAChR expressed in HEK293 cells assessed as induction of calcium influx by FLIPR assay. The assay is classed as functional, cell-based.
Assay [3] concerns the target T2, Neuronal acetylcholine receptor; alpha4/beta2 (Homo sapiens, UniProt P17787+P43681). The assay can be described thus: Agonist activity at recombinant human alpha-4-beta-2 nAChR expressed in HEK293 cells assessed as induction of calcium influx by FLIPR assay relative to nicotine. It is filed as functional, cell-based. Put shortly:
(§1)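 HEK-293 lines stably expressing human α4β2 or α3β4 nAChR, grown 24-48 h at 37 °C on poly-D-lysine in DMEM/10% FBS. Loaded with 2-4 µM Fluo-4 AM for ~0.75-1 h at room temperature in the dark, in NMDG Ringer pH 7.4. Serial log dilutions added, then peak calcium fluorescence read on FLIPR after buffer-blank subtraction.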

In assay [4] the target is T2, Neuronal acetylcholine receptor; alpha4/beta2. The assay can be described thus: Agonist activity at recombinant human alpha-4-beta-2 nAChR expressed in HEK293 cells assessed as induction of calcium influx by FLIPR assay. It is filed as functional, cell-based.
For assay [5], the target named is T1, Neuronal acetylcholine receptor; alpha3/beta4. Description: Agonist activity at recombinant human alpha3beta4 nAChR expressed in HEK293 cells assessed as induction of calcium influx by FLIPR assay relative to nicotine. It is filed as functional, cell-based. The gist of the method: as §1

Some results are limits rather than exact numbers.

T2 sequence (P17787 whole entry): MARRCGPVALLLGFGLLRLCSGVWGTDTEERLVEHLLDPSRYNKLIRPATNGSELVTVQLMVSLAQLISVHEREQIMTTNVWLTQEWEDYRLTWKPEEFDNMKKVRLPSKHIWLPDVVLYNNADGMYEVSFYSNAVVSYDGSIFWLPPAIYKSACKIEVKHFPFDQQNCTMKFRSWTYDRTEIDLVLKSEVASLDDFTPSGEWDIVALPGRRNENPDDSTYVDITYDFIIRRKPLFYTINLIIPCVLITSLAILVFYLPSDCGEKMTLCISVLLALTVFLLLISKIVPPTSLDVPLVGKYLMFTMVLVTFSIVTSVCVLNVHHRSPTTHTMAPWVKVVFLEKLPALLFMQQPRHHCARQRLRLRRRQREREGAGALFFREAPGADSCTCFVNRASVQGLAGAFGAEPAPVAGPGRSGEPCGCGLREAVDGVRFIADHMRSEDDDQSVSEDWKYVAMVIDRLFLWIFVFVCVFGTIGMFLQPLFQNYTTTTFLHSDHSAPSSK
T2 sequence (P43681 whole entry): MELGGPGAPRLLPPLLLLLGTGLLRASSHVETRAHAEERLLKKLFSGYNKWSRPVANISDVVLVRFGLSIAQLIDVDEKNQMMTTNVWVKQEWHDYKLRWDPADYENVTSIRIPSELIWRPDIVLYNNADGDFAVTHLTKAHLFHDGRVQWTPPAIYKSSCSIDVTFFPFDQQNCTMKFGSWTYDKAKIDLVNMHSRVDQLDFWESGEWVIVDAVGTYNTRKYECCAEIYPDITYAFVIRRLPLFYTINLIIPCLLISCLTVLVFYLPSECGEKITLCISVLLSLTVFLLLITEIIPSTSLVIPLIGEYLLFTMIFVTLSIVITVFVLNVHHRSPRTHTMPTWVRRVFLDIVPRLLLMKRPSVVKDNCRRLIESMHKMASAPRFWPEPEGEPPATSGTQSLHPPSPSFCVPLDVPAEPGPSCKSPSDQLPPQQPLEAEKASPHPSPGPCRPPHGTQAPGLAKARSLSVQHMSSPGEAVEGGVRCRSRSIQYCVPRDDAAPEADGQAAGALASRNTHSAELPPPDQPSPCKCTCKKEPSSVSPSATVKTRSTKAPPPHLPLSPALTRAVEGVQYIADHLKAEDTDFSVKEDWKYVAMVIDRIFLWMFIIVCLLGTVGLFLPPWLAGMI
T1 sequence (P30926 whole entry): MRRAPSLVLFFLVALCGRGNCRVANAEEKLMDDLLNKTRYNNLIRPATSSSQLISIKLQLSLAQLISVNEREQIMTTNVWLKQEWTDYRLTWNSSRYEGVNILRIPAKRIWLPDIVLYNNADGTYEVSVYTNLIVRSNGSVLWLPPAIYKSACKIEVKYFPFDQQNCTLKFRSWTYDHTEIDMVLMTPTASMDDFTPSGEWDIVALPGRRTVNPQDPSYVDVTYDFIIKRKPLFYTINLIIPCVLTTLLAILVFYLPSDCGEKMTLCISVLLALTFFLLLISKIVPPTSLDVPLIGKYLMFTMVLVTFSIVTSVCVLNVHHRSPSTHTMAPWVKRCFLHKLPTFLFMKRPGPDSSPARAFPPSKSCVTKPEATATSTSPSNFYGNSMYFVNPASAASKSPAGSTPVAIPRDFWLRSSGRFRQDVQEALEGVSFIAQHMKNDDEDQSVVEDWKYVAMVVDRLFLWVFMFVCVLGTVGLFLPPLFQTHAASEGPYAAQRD
T1 sequence (P32297 whole entry): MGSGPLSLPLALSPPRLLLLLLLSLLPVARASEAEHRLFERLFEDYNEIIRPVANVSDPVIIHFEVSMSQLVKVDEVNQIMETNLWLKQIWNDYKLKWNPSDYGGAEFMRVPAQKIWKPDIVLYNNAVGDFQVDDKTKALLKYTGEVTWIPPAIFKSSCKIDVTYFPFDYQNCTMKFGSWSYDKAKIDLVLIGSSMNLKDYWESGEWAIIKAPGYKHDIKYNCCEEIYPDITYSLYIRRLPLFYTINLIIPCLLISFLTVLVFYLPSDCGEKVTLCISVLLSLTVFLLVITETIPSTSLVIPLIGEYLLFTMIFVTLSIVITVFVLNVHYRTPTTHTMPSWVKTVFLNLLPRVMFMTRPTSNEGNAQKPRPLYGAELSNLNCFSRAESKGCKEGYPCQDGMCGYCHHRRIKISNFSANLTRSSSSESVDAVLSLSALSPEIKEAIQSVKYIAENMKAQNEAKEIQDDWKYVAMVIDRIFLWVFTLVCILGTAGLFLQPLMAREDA

Turning to `Brc1cc(N2C[C@@H]3CN[C@@H]3C2)cnc1Br`, affinity in assay [1] was put at a Ki of 0.3 nM. For the same compound, in assay [1], the “Log Ki” value is -9.52. Further, the EC50 – broadly, the midpoint of the concentration-response curve – in assay [2] (read-out: EC50) was determined as 1300 nM; in assay [4] (read-out: EC50), 1200 nM. Also, the results for the Activity in assay [3] and in assay [5] were 122% and 90%, respectively.

As for `Cc1cc(N2C[C@H]3CNC[C@H]32)cnc1C`, the affinity in assay [1] corresponds to a Ki of 8 nM. The “Log Ki” value in assay [1] is reported as -8.1. Further, the EC50 in assay [2] (read-out: EC50) was found to be 4200 nM; in assay [4] (read-out: EC50), 2100 nM. Also, the Activity in assay [3] came out at 85%; in assay [5], 86%.

On to `Clc1cc(N2C[C@@H]3CN[C@@H]3C2)cnc1Cl` [SOFINICLINE], for which the affinity in assay [1] corresponds to a Ki of 0.3 nM. Besides, in assay [1], the “Log Ki” value was -9.53. Moreover, the results for the EC50 in assay [2] (read-out: EC50) and in assay [4] (read-out: EC50) were 1500 nM and 400 nM, respectively. Also, the Activity in assay [3] is 110%; in assay [5] it was 92%.

For the compound `Clc1cc(N2C[C@@H]3CNC[C@@H]32)cnc1Cl`, affinity in assay [1] was put at a Ki of 1.2 nM. Further, in assay [1], the “Log Ki” value is listed as -8.93. The EC50 in assay [2] (read-out: EC50) worked out at 2600 nM; in assay [4] (read-out: EC50), 900 nM. For the same compound, the values for the Activity in assay [3] and in assay [5] were 110% and 87%, respectively.

As for `COc1cncc(N2C[C@H]3CNC[C@H]32)c1`, in assay [1], the inhibitory constant (Ki) – broadly, a measure of affinity in units of concentration, obtained from inhibition or displacement – was 0.8 nM. In addition, in assay [1], the “Log Ki” value was -9.12. The EC50 in assay [2] (read-out: EC50) is 25800 nM; in assay [4] (read-out: EC50), 3600 nM; in assay [4] (read-out: Log EC50 (converted)), 3390 nM. For the same compound, the Activity in assay [3] is 90%; in assay [5] it was 72%.

For `Cc1cc(N2C[C@H]3CN[C@H]3C2)cnc1Cl`, the affinity in assay [1] corresponds to a Ki of 0.04 nM. Also, in assay [1], the “Log Ki” value is recorded as -10.4. In addition, the concentration for a half-maximal effect (EC50) was 200 nM in assay [2] (read-out: EC50), 178 nM in assay [2] (read-out: Log EC50 (converted)), 700 nM in assay [4] (read-out: EC50) and 72.4 nM in assay [4] (read-out: Log EC50 (converted)). Further, the figures for the Activity in assay [3] and in assay [5] were 228% and 119%, respectively.

The compound `N#Cc1cncc(N2C[C@@H]3CNC[C@@H]32)c1` returned a Ki in assay [1] of 0.9 nM. Moreover, the “Log Ki” value in assay [1] is reported as -9.07. Moreover, the half-maximal effective concentration (EC50) in assay [2] (read-out: EC50) was 13700 nM; in assay [2] (read-out: Log EC50 (converted)), 12300 nM; in assay [4] (read-out: EC50), 11400 nM; in assay [4] (read-out: Log EC50 (converted)), 9120 nM. Also, the Activity in assay [3] amounted to 34%; in assay [5], 47%.

Compound `Brc1cncc(N2C[C@H]3CN[C@H]3C2)c1` came in with a Ki in assay [1] of 0.1 nM. Further, the “Log Ki” value in assay [1] is -10.2. Further, the figures for the EC50 in assay [2] (read-out: EC50), in assay [2] (read-out: Log EC50 (converted)) and in assay [4] (read-out: EC50) were 200 nM, 240 nM and 1100 nM, respectively. Also, the Activity was 161% in assay [3] and 115% in assay [5].

With `Cc1ncc(N2C[C@H]3CNC[C@H]32)cc1C#N`, the Ki in assay [1] stood at 1.1 nM. Also, the “Log Ki” value in assay [1] is reported as -8.95. Moreover, the figures for the EC50 in assay [2] (read-out: EC50), in assay [4] (read-out: EC50) and in assay [4] (read-out: Log EC50 (converted)) were 2100 nM, 3900 nM and 3800 nM, respectively. The Activity in assay [3] turned out to be 128%; in assay [5], 96%.

As to `COc1cc(N2C[C@H]3CNC[C@H]32)cnc1Br`, the Ki in assay [1] was determined as 0.2 nM. In addition, the “Log Ki” value in assay [1] is -9.68. Besides, the EC50 in assay [2] (read-out: EC50) was found to be 1800 nM; in assay [4] (read-out: EC50), 900 nM. Further, the Activity in assay [3] was 118%; in assay [5], 94%.

Take `c1cncc(N2C[C@H]3CNC[C@H]32)c1`: the Ki in assay [1] was found to be 1.3 nM. Also, the “Log Ki” value in assay [1] is -8.88. The EC50 was 2940 nM in assay [2] (read-out: EC50), 29500 nM in assay [2] (read-out: Log EC50 (converted)), 1900 nM in assay [4] (read-out: EC50) and 1820 nM in assay [4] (read-out: Log EC50 (converted)). For the same compound, the Activity was 116% in assay [3] and 62% in assay [5].

As to `Cc1cc(N2C[C@H]3CN[C@H]3C2)cnc1C`, in assay [1], the Ki is 0.3 nM. Besides, the “Log Ki” value in assay [1] is -9.59. For the same compound, the EC50 in assay [2] (read-out: EC50) was determined as 3300 nM; in assay [4] (read-out: EC50) it was 200 nM. The Activity in assay [3] was found to be 124%; in assay [5], 96%.

In assay [1], `Clc1cncc(N2C[C@H]3CNC[C@H]32)c1` gave a Ki of 3 nM. Further, the “Log Ki” value in assay [1] is -8.53. For the same compound, the EC50 in assay [2] (read-out: EC50) was 23000 nM; in assay [4] (read-out: EC50), 8100 nM; in assay [4] (read-out: Log EC50 (converted)) it was 7240 nM. For the same compound, the results for the Activity in assay [3] and in assay [5] were 88% and 81%, respectively.

Compound `Cc1cc(N2C[C@@H]3CN[C@@H]3C2)cnc1Cl` displayed a Ki in assay [1] of 0.08 nM. Also, the “Log Ki” value in assay [1] is given as -10.1. For the same compound, the EC50 was determined as 700 nM in assay [2] (read-out: EC50) and 300 nM in assay [4] (read-out: EC50). For the same compound, the Activity in assay [3] amounted to 134%; in assay [5], 100%.

Consider `c1cncc(N2C[C@H]3CN[C@H]3C2)c1`, for which affinity in assay [1] was put at a Ki of 0.1 nM. For the same compound, the “Log Ki” value in assay [1] is listed as -9.96. Moreover, the EC50 in assay [2] (read-out: EC50) was 6000 nM; in assay [2] (read-out: Log EC50 (converted)), 603 nM; in assay [4] (read-out: EC50), 300 nM. The results for the Activity in assay [3] and in assay [5] were 181% and 119%, respectively.

For the compound `Clc1cncc(N2C[C@@H]3CN[C@@H]3C2)c1`, in assay [1], the Ki was 1.9 nM. In addition, the “Log Ki” value in assay [1] is listed as -8.72. For the same compound, the EC50 in assay [2] (read-out: EC50) is 25300 nM; in assay [4] (read-out: EC50), 11400 nM; in assay [4] (read-out: Log EC50 (converted)), 9330 nM. Moreover, the Activity in assay [3] was 66%; in assay [5], 57%.

Regarding `C#Cc1cncc(N2C[C@H]3CNC[C@H]32)c1`, the EC50 in assay [2] (read-out: EC50) is 86900 nM; in assay [2] (read-out: Log EC50 (converted)), 77600 nM; in assay [4] (read-out: EC50), 13400 nM; in assay [4] (read-out: Log EC50 (converted)) it was 4900 nM. The Activity in assay [3] was determined as 77%; in assay [5], 57%.

In assay [1], `Brc1cncc(N2C[C@H]3CNC[C@H]32)c1` registered a Ki of 3.1 nM. Further, the “Log Ki” value in assay [1] is on record as -8.51. The Activity in assay [3] is 31%; in assay [5], less than 10%. Moreover, the EC50 in assay [4] (read-out: EC50) was 4400 nM; in assay [4] (read-out: Log EC50 (converted)), 4070 nM.

`N=C(NO)c1cncc(N2C[C@H]3CNC[C@H]32)c1` returned a Ki in assay [1] of 29.1 nM. Further, in assay [1], the “Log Ki” value was -7.54. In addition, the Activity in assay [3] was 76%; in assay [5] it was less than 10%. Moreover, the results for the EC50 in assay [4] (read-out: EC50) and in assay [4] (read-out: Log EC50 (converted)) were 7200 nM and 6760 nM, respectively.

As to `c1coc(-c2cncc(N3C[C@H]4CNC[C@H]43)c2)n1`, the Activity in assay [3] and in assay [5] was less than 10% in each case.

Turning to `Clc1ccc(C2CC3CCC2N3)cn1` (centres undefined) [EPIBATIDINE], the figures for the Activity in assay [3] and in assay [5] were 133% and 103%, respectively.

On to `N#Cc1cc(N2C[C@H]3CNC[C@H]32)c[n+]([O-])c1`, for which, in assay [1], the Ki is 18.6 nM. In addition, the “Log Ki” value in assay [1] is -7.74. The results for the Activity in assay [3] and in assay [5] were 69% and less than 10%, respectively. Moreover, the figures for the EC50 in assay [4] (read-out: EC50) and in assay [4] (read-out: Log EC50 (converted)) were 7500 nM and 4570 nM, respectively.

`CN1CCC[C@H]1c1cccnc1` [NICOTINE]: the Activity in assay [3] amounted to 101%; in assay [5], 89%.

The compound `N#Cc1cncc(N2C[C@H]3CNC[C@H]32)c1` yielded a Ki in assay [1] of 3.2 nM. For the same compound, in assay [1], the “Log Ki” value is listed as -8.5. For the same compound, the Activity came to 65% in assay [3] and 16% in assay [5]. Also, the results for the EC50 in assay [4] (read-out: EC50) and in assay [4] (read-out: Log EC50 (converted)) were 5900 nM and 5130 nM, respectively.
